The target in data set [1] is Mitogen-activated protein kinase 9 (Homo sapiens) (UniProt P45984). As to the kind of experiment: Induction of JNK phosphorylation in human T98G cells at 20 uM after 30 to 60 mins for 2 hrs by Western blot analysis. Type of data set: cell-based. A general note: A western blot detects proteins with antibodies after separation by electrophoresis.
Data set [2] concerns T98G. As to the kind of experiment: Induction of apoptosis in human T98G cells assessed as increase in ROS production at 20 uM after 24 hrs by DCFH-DA staining-based flow cytometric analysis in presence of 5 mM NAC. Type of data set: functional, cell-based. The essentials: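 T98G incubated with 20 μM, with or without 5 mM NAC pretreatment, for 5−120 min or 24 h; washed, resuspended at 2 × 10^5 cells/mL in HBSS with 10 μM DCFH-DA, 20 min at 37 °C; DCF fluorescence read by flow cytometry (FL1), also viewed by fluorescence microscopy.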
(In general: A flow cytometer gives signals particle by particle.)

Data set [3] concerns T98G. Description: Induction of apoptosis in human T98G cells after 48 hrs by propidium iodide staining-based flow cytometric analysis. Type of data set: functional, cell-based. The method, boiled down: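 Cells treated 1−50 μM for 24 or 48 h, washed in PBS, resuspended in 0.1% sodium citrate, 0.1% Triton X-100, 50 μg/mL propidium iodide, 30 min at 4 °C in dark. Nuclei analyzed by flow cytometry, DNA on log scale, debris gated out; percent hypodiploid (sub-G1) nuclei reported. Three experiments in triplicate.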

Data set [4] concerns T98G. Description: Induction of cell cycle arrest in human T98G cells assessed as accumulation at S phase at 1 to 20 uM after 48 hrs by flow cytometric analysis. The data set is classed as functional, cell-based. The method, boiled down:
(§1)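 2 × 10^5 cells per dish exposed 48 h (1−20 μM per legend); harvested, fixed in cold 70% ethanol at −20 °C, stained with propidium iodide plus RNase A (100 U/mL) 30 min at room temperature; percentage in G1, S, G2/M by flow cytometry. Three experiments in triplicate.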

Data set [5] has as its system T98G. As to the kind of experiment: Anticancer activity against human T98G cells assessed as decrease in cell viability after 48 hrs by MTT assay. The data set is classed as functional, cell-based. The method, boiled down:
(§2)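 Cells (T98G, U87-MG, NHA; 3 × 10^4 per well) plated, next day exposed to serial dilutions (1−50 μM) for 48 h at 37 °C, 5% CO2. MTT (5 mg/mL) added for 3 h; crystals solubilized in 50% DMF/20% SDS pH 4.5; OD at 620 nm. Viability = % of DMSO (0.1% final) controls. Means ± SEM, three experiments in triplicate.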

Data set [6] has as its system U-87 MG. Description: Induction of cell cycle arrest in human U87MG cells assessed as accumulation at G2/M phase at 1 to 20 uM after 48 hrs by flow cytometric analysis. The data set is classed as functional, cell-based. The conditions noted are these: U-87MG ATCC. The essentials: as §1
In data set [7] the test system is T98G. As to the kind of experiment: Induction of apoptosis in human T98G cells assessed as decrease in Bcl-2 expression at 20 uM after 48 hrs by Western blot analysis in presence of 5 mM NAC. The data set is classed as functional, cell-based. The essentials: (§3)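 T98G exposed to 20 μM for various times (0−48 h), NAC 5 mM where stated. Total lysates, or digitonin-permeabilized cytosolic and mitochondrial fractions (10000g, 15 min, 4 °C) for cytochrome c, blotted for caspase-3, caspase-9, PARP (1:1000), Bcl-2 (1:500), cytochrome c; β-actin loading control; ECL detection. Three experiments.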

The target in data set [8] is MAP kinase p38 (Homo sapiens) (UniProt O15264+Q15759+Q16539+P53778). Description: Induction of p38 phosphorylation in human T98G cells at 20 uM after 30 to 60 mins for 2 hrs by Western blot analysis. Type of data set: cell-based. The method, boiled down:
(§4)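 T98G exposed to 20 μM for 5−120 min or 24 h, with or without 5 mM NAC. Lysates (Tris/deoxycholate/SDS/IGEPAL with protease and phosphatase inhibitors) immunoblotted with anti-p-ERK, ERK1/2 (1:1000), p-p38, p38; ECL detection; phospho signals normalized to total ERK1/2 or p38. Three experiments.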

Data set [9] concerns T98G. Description: Anticancer activity against human T98G cells assessed as decrease in cell viability at 10 uM after 48 hrs by MTT assay. The data set is classed as functional, cell-based. The essentials:
as §2
(Tetrazolium assays rely on reduction of a dye to a coloured formazan, in cell work by metabolically active cells.)

The nature of data set [10]: Cytotoxicity against normal human astrocytes assessed as decrease in cell viability after 48 hrs by MTT assay. Type of data set: cell-based. The settings on record: astrocyte. The method, boiled down:
as §2

Data set [11] has as its system U-87 MG. Description: Induction of cell cycle arrest in human U87MG cells assessed as accumulation at G0/G1 phase at 1 to 20 uM after 48 hrs by flow cytometric analysis. The data set is classed as functional, cell-based. The settings on record: U-87MG ATCC. The essentials:
as §1

The subject of data set [12] is T98G. As to the kind of experiment: Induction of apoptosis in human T98G cells assessed as decrease in Bcl-2 expression at 20 uM by Western blot analysis. Type of data set: functional, cell-based. The conditions noted are these: TDE = time-dependent effect. The essentials: as §3
In data set [13] the test system is T98G. Description: Induction of apoptosis in human T98G cells assessed as increase in ROS production at 20 uM after 48 hrs by DCFH-DA staining-based flow cytometric analysis in presence of 5 mM NAC. The data set is classed as functional, cell-based.
The test system of data set [14] is T98G. As to the kind of experiment: Induction of apoptosis in human T98G cells assessed as decrease in Bcl-2 expression at 20 uM after 48 hrs by Western blot analysis. Type of data set: functional, cell-based. The essentials: as §3
The subject of a further data set is U-87MG ATCC. As to the kind of experiment: Anticancer activity against human U87MG cells assessed as decrease in cell viability at 50 uM after 48 hrs by MTT assay. Type of data set: functional, cell-based. The essentials: as §2
For data set [15], the system named is U-87 MG. As to the kind of experiment: Induction of cell cycle arrest in human U87MG cells assessed as accumulation at S phase at 1 to 20 uM after 48 hrs by flow cytometric analysis. Type of data set: functional, cell-based. The conditions noted are these: U-87MG ATCC. The method, boiled down:
as §1

Data set [16] has as its system T98G. Description: Induction of apoptosis in human T98G cells at 20 uM after 48 hrs by flow cytometric analysis pretreated with 20 uM Erk inhibitor PD98059 for 30 mins. Type of data set: functional. On the set-up: scale not given: the % may be the effect or the level left. The method, boiled down:
(§5)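 T98G pretreated with PD98059 (20 μM, 30 min), SB203580 (5 μM, 1 h) or SP600125 (5 μM, 1 h), then exposed to 20 μM for 48 h; hypodiploid nuclei quantified by propidium iodide flow cytometry. Means ± SEM, three experiments in triplicate.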

For data set [17], the target named is T1, Mitogen-activated protein kinase; ERK1/ERK2 (Homo sapiens) (UniProt P27361+P28482). As to the kind of experiment: Induction of Erk1/2 phosphorylation in human T98G cells at 20 uM measured after 24 hrs by Western blot analysis in presence of 5 mM of NAC. The data set is classed as cell-based. The essentials:
as §4

The subject of data set [18] is T98G. Description: Induction of cell cycle arrest in human T98G cells assessed as accumulation at G0/G1 phase at 1 to 20 uM after 48 hrs by flow cytometric analysis. Type of data set: functional, cell-based. The method, boiled down:
as §1

Data set [19] relates to T98G. As to the kind of experiment: Induction of apoptosis in human T98G cells at 20 uM after 48 hrs by flow cytometric analysis pretreated with 5 uM JNK inhibitor SP600125 for 1 hr. Type of data set: functional, cell-based. The method, boiled down: as §5
Data set [20] has as its system T98G. As to the kind of experiment: Induction of apoptosis in human T98G cells assessed as increase in cleaved PARP protein level at 20 uM after 24 hrs by Western blot analysis. The data set is classed as functional, cell-based. The essentials: as §3
The target in data set [21] is T1, Mitogen-activated protein kinase; ERK1/ERK2 (Homo sapiens). As to the kind of experiment: Induction of Erk1/2 phosphorylation in human T98G cells at 20 uM measured every 5 mins for 2 hrs by Western blot analysis in presence of 5 mM of NAC. The data set is classed as cell-based. The essentials: as §4
Data set [22] relates to T98G. Description: Induction of apoptosis in human T98G cells at 20 uM after 48 hrs by flow cytometric analysis pretreated with 5 uM p38 inhibitor SB203580 for 1 hr. The data set is classed as functional, cell-based. The method, boiled down:
as §5

Calls of active or inactive are those of the source. The calls are words filed in the database; no cut-off is given here.

T1 sequence (P27361 whole entry, looked up): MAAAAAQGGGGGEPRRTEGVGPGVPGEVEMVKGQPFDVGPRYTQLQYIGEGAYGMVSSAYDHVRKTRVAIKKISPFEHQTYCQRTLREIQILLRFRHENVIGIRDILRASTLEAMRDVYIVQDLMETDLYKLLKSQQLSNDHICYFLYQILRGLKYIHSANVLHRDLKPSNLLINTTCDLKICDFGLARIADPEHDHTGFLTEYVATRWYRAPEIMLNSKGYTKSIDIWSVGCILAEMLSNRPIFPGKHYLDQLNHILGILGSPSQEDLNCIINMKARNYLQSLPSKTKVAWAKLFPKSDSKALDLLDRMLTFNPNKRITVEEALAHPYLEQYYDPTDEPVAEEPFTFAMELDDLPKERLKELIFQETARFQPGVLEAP
T1 sequence (P28482 whole entry, looked up): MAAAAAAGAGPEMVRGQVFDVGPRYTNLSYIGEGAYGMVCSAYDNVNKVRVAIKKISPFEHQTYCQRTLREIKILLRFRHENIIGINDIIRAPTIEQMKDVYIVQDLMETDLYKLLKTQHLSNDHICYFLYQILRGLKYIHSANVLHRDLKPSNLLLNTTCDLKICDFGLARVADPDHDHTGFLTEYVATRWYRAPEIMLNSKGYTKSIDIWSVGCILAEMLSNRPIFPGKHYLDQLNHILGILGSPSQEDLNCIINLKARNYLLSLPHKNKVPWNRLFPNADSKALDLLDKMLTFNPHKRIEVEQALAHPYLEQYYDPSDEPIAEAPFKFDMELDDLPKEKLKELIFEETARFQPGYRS
Sequence of Mitogen-activated protein kinase 9 (Homo sapiens) (P45984 whole entry, looked up): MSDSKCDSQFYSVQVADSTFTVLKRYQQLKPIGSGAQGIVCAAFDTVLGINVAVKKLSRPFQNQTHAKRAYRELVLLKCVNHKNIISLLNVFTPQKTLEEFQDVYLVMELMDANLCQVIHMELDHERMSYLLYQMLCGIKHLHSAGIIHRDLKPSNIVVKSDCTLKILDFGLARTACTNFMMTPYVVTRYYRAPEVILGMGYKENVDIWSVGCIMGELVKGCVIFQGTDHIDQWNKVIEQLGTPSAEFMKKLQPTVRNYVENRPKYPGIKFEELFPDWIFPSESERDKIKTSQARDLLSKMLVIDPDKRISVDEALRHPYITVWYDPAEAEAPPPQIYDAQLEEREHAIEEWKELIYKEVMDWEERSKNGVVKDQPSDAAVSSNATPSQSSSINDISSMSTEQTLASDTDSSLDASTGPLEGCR

As for `COc1cc(O)c(CC=C(C)C)c(O)c1C(=O)/C=C/c1ccc(O)cc1` [XANTHOHUMOL], the result (in data set [1]; with T98G [2]; in the data set on T98G [4]; in the data set on U-87 MG [6]; with T98G [7]; in the data set with U-87 MG [11]) was inactive. Moreover, the result (in the data set with T98G [13]; with U-87 MG [15]; in [17]; in the data set on T98G [18]; in data set [21]; in the data set on T98G [22]) was inactive. Further, the Activity result in the data set on T98G [3] was “Dose-dependent effect”; in the data set on T98G [5] it was “Dose-dependent effect”; in data set [10], “Non-toxic”; in the data set with T98G [12] it was “tde”; in the data set with T98G [16] it was 50%. The result (in data set [8]; with T98G [9]; in the data set with T98G [14]; in the data set with U-87MG ATCC; in the data set with T98G [19]; in the data set on T98G [20]) was Active.

Source of the values: ChEMBL document CHEMBL1932940, “Xanthohumol induces apoptosis in human malignant glioblastoma cells by increasing reactive oxygen species and activating MAPK pathways” (J Nat Prod, 2011).
